Results taken from PubChem BioAssay AID504679 (The Scripps Research Institute Molecular Screening Center, 2011).
Calls of active or inactive are those of the source.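 The calls were made as follows: active = IC50 of 10 µM or lower; inactive = IC50 above 10 µM.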

tested on: E. coli V66 + T4 gene 2 phage, OD growth; experiment: E. coli RecBCD inhibitors, late-stage follow-up, counter-screen for AddAB inhibitor project, absorbance, V66 E. coli, dose response (AID 504679)
Outline: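 signal = absorbance at 600 nm as bacterial growth measure | assay system = E. coli V66 cells infected with T4 phage | read-out = percent inhibition scaled between ciprofloxacin and DMSO control wells | compound dosing = 1:3 series, top 118.6 µM nominal | times = 18 h phage exposure at 37 °C before reading | controls = Ciprofloxacin-treated wells and DMSO-only wells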

SMILES	IC50
O=C(OCC(=O)c1cccs1)c1ccc([N+](=O)[O-])o1	> 119 µM (inactive)
O=C(Nc1cccc(NC(=O)c2ccccc2Cl)c1)c1ccc([N+](=O)[O-])o1	> 119 µM (inactive)
N#Cc1c(NC(=O)c2ccc([N+](=O)[O-])o2)sc2c1CCC2	> 119 µM (inactive)
Cc1ccc2nc(/C(C#N)=C\c3ccc([N+](=O)[O-])o3)[nH]c2c1	> 119 µM (inactive)
Cc1cccnc1NC(=O)c1ccc([N+](=O)[O-])o1	> 119 µM (inactive)
O=C(NCc1cccnc1)c1ccc([N+](=O)[O-])o1	93.8 µM (inactive)
O=C(Nc1ncccn1)c1ccc([N+](=O)[O-])o1	> 119 µM (inactive)
CCn1cc(C(=O)O)c(=O)c2cnc(N3CCN(C(=S)Nc4ccccc4C(F)(F)F)CC3)nc21	103 µM (inactive)
C=CCn1c(Sc2ncc([N+](=O)[O-])s2)n[nH]c1=O	46.5 µM (inactive)
CC(=O)Nc1ccc2nc(NC(=O)c3ccc([N+](=O)[O-])o3)sc2c1	> 119 µM (inactive)
NC(=O)c1ccsc1NC(=O)COC(=O)c1ccc([N+](=O)[O-])o1	> 119 µM (inactive)
O=C(Nc1ccc(N2CCOCC2)cc1)c1ccc([N+](=O)[O-])o1	> 119 µM (inactive)
